Screens (PubChem BioAssay)
An excerpt weighted towards active compounds, which were near 12% of everything screened.
Cl transport mod – modulators of human KCC2 chloride dependent transport | Q9H2X9 | KCC2 cells, thallium flux FluoZin-2 fluorescence | B-score of Tl+ flux slope (higher = more flux/activation; lower = inhibition) at 10 µM | 190,000 tested, 2.2% active | AID 1456;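 active means thallium flux slope and its plate-corrected score both differing from the plate sample mean at a set confidence after two filtering rounds, in either direction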;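 further: slope of fluorescence scaled to starting intensity during 10 to 20 s after thallium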
Target sequence (Q9H2X9 whole entry, looked up): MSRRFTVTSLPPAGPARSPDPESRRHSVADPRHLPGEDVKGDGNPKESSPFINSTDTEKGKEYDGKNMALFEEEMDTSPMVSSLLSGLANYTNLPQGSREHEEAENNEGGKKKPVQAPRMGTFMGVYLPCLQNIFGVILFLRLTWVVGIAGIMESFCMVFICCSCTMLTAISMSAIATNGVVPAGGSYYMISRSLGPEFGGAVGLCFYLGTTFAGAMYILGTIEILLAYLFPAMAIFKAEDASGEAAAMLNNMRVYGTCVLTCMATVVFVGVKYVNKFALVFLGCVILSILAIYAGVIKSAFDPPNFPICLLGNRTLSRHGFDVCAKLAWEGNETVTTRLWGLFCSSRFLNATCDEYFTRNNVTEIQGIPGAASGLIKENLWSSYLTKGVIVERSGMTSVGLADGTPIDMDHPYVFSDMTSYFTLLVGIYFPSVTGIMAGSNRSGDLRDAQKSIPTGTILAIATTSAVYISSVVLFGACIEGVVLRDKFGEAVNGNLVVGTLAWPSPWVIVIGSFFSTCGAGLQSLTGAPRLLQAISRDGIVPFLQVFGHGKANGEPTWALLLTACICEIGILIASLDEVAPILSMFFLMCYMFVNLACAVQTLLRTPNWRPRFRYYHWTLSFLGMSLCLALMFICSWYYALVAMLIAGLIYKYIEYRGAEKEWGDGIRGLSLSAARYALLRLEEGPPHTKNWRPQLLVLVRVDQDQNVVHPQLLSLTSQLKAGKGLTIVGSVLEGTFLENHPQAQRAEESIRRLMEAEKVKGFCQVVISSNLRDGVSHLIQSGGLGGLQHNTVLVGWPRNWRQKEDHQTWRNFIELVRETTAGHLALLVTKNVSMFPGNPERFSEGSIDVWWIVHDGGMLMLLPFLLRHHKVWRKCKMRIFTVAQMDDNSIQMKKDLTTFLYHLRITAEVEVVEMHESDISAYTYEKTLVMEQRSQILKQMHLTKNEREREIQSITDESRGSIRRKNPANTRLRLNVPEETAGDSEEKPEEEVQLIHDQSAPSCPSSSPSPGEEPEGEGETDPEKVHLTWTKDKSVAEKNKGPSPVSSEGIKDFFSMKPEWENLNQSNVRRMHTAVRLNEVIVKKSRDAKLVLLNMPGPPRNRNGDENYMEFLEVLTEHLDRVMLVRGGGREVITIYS
ROMK mod – modulators of human ROMK potassium channel; 130,000 tested, 2% active; P48048; B-score at 10 µM; AID 1918; Tet-inducible ROMK, thallium flux fluorescence; actives lie on both sides;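 active means signal ratio slope over the read window, or its plate-corrected B-score, at least 3 SD from the plate mean, either direction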;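 further: B-score of the F/F0 ratio slope over 7 to 12 s after thallium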
Lmaj promast – Leishmania major promastigote growth inhibition. Leishmania major promastigotes, resazurin fluorescence viability. inhibition, % at 10 µM. 200,000 tested, 9% active; in the data active means inhibition above about 50%;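 further: promastigotes grown with compound for 44 hours at 28 °C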
WT yeast gro inh – growth inhibition of WT yeast, mitochondrial fusion screen. inhibition, % at 10 µM. 190,000 tested, 2.1% active. mitochondrial fusion phenotypic screen, WT strain; in the data active means inhibition above about 58%; tested in S. cerevisiae
Diaph inh CS – counter-screen for diaphorase-based assays: diaphorase inhibitors and chemical oxidizers. diaphorase resazurin-to-resorufin fluorescence, NADH, 16 min; bacterial (C. kluyveri) enzyme, not human. inhibition, % at 20 µM. 190,000 tested, 0.69% active. AID 1217;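 active means primary screen inhibition at 20 µM above a set limit, cut at about 50% in these data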
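controls = No-NADH positive control and DMSO neutral control | system = Clostridium kluyveri diaphorase enzyme | timing = reaction incubation of 16 min at room temperature | signal = resorufin fluorescence 544/590 nm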
Diaph act CS – counter-screen for diaphorase-based assays: diaphorase activators and chemical reducers; Diaphorase/resazurin coupled assay, resorufin fluorescence, 16 min; hits give high values; 1 = vehicle wells, 0 = NADH-free wells; activation factor at 20 µM; 190,000 tested, 0.005% active; AID 1229;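 active means diaphorase activity raised at least twofold by the compound at 20 µM; inactive means activation factor below 2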
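Test system: Clostridium kluyveri diaphorase, purified enzyme. Buffer or medium: 50 mM HEPES pH 7.4 buffer plus MgCl2 and Tween 20. Also added: 0.114 mM NADH and 0.1 mM resazurin, final amounts. Dosing: compound 20 µM once, DMSO 1%. Schedule: 16 min enzyme reaction, ambient temperature. Detection: fluorescence of resorufin, 544 nm excitation, 590 nm emission.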
Large screens that a line does not name were inactive.

O=C(/C=C/c1ccc2c(c1)OCO2)Nc1cc(S(=O)(=O)N2CCOCC2)ccc1N1CCOCC1	Lmaj promast 64 (no result: ROMK mod)
O=[N+]([O-])c1cc(/C=N/N/C(=N/c2ccccn2)c2ccccn2)ccc1O	Lmaj promast 52
Cc1nn(CC#N)c(=O)n1-c1cccc(F)c1	none
c1ccc2cc(CNCc3cccc4ccccc34)ccc2c1	none (no result: ROMK mod, Lmaj promast, WT yeast gro inh, Diaph inh CS, Diaph act CS)
COc1ccc(/C=N/n2c(N)nc3ccccc32)cc1OC	none (no result: ROMK mod)
COc1cccc(C2CC(=O)N3CN(c4cccc(Cl)c4C)CSC3=C2C#N)c1OC (configuration not stated)	Diaph inh CS 50.6 (no result: Cl transport mod, ROMK mod)
O=C(CN1CCCN(S(=O)(=O)c2ccc(Br)cc2)CC1)Nc1ccc2c(c1)OCO2	Lmaj promast 86.4 (no result: ROMK mod)
Clc1ccc(OC2CCN(Cc3nc(CC4CC4)no3)CC2)cc1	none
N/C(=N\OC(=O)C12CC3CC(CC(C3)C1)C2)c1ccccc1	WT yeast gro inh 87 (no result: Cl transport mod, ROMK mod)
CCNC(=O)/C(=C/c1cccc([N+](=O)[O-])c1)NC(=O)c1ccc(C)cc1	none
Cc1occc1C(=O)N/N=C/C(Br)=C\c1ccccc1	none (no result: ROMK mod, Lmaj promast, WT yeast gro inh, Diaph inh CS, Diaph act CS)
C(=C\c1nc(N2CCCCCC2)c2ccccc2n1)/c1ccccc1	Lmaj promast 85.7 (no result: ROMK mod)
COC(/C=C/Nc1ccc(C)cc1)=C(C#N)C#N	none (no result: Cl transport mod, ROMK mod)
NNC(=O)CCC(=O)Nc1ccccc1	none
CCOC(CCn1c(SCc2ccc([N+](=O)[O-])cc2)nc2ccccc2c1=O)OCC	Lmaj promast 51
COc1ccccc1C(=O)NCC(=O)N/N=C/c1cccc(Cl)c1	none
CCOC(=O)C1C(=O)OC(C)(C)C1C(C)C(=O)c1ccccc1 (configuration not stated)	none
Cc1ccc(NC(=O)CN(C)C(=O)COc2c(Cl)cc(Cl)c3ccc(C)nc23)cc1	none (no result: ROMK mod)
CCCc1cc2c(=O)c(-c3ccc4c(c3)OCCO4)coc2cc1OS(C)(=O)=O	Lmaj promast 76
Nc1ccccc1Nc1cc(-c2cccc(Cl)c2)nn1-c1ccccc1	WT yeast gro inh 75.0 (no result: ROMK mod)
O=C1C(=O)c2ccc(-c3ccccc3)cc2-c2ccccc21	Lmaj promast 100
CCc1nnc(NC(=O)c2ccc(S(=O)(=O)N(C)c3ccccc3)cc2)o1	Lmaj promast 83
O=S(=O)(/C=C/c1ccccc1)N1CCN(Cc2ccccc2)CC1	Lmaj promast 78
O=C(CN1CCN(Cc2ccc3c(c2)OCO3)CC1)Nc1ccc(F)cc1	Lmaj promast 96.7
COc1ccccc1CNC(=O)CSc1ccc(-c2ccccn2)nn1	none
CCN1CCN(CC(O)COCc2ccccc2)CC1 (configuration not stated)	none (no result: ROMK mod)
CCc1cc2ccc(C)cc2nc1SCC(=O)NNC(=O)c1ccco1	Cl transport mod 3
O=S(=O)(N1CCCCC1)N1CCN(CC(O)COc2ccc3cc(Br)ccc3c2)CC1 (configuration not stated)	none
CCCCc1nc(SCc2ccc([N+](=O)[O-])cc2)n[nH]1	none
O=C(NCc1cccnc1)C(=O)C1C(=O)Nc2ccccc21 (configuration not stated)	none (no result: ROMK mod, Lmaj promast, WT yeast gro inh, Diaph inh CS, Diaph act CS)
Cc1ccccc1-n1c(SCC(=O)N/N=C/C=C/c2ccccc2[N+](=O)[O-])nc2ccccc2c1=O	Lmaj promast 60 (no result: ROMK mod)
O=C(CN(C(=O)c1csnn1)c1cccc2c1CCCC2)NC1CCCC1	none (no result: Diaph inh CS, Diaph act CS)
COc1ccc(-c2n[nH]c(=S)n2-c2ccc3c(c2)OCCO3)cc1OC	Lmaj promast 88.0
Cc1ccc(C)c(-n2[nH]c3c4c(ccc3c2=O)C(=O)c2ccccc2C4=O)c1	WT yeast gro inh 67.1
COc1ccc(C(=O)CCN2CCc3cc(OC)c(OC)cc3C2)cc1	Lmaj promast 67.4
COCCn1c(=O)[nH]c(=O)c2c1nc(-c1ccc(-c3ccc(Cl)cc3[N+](=O)[O-])o1)n2Cc1ccccc1	none
C=C(C)COc1ccc(-c2[nH]ncc2-c2ccc(Br)cc2)c(O)c1	WT yeast gro inh 94.7
COc1cc(C(=O)NCC(c2cccnc2)N2CCN(C)CC2)cc(OC)c1OC (configuration not stated)	none (no result: Cl transport mod)
CCOC(=O)C1CCN(C(=O)c2ccccc2NS(=O)(=O)c2ccc(F)cc2)CC1	Lmaj promast 52.7
Cc1ccc(NC(=O)c2cc(S(=O)(=O)N3CCC4(CC3)OCCO4)ccc2F)cc1	Lmaj promast 96 (no result: Cl transport mod, ROMK mod)
O=C(Oc1ccc2c3c(c(=O)oc2c1)CCC3)c1ccccc1[N+](=O)[O-]	none (no result: ROMK mod)
COc1cccc(C2=CC(c3cccc(OC)c3OC)n3nnnc3N2)c1 (configuration not stated)	Lmaj promast 79 (no result: ROMK mod)
COc1ccc(-c2csc3nc(-c4cccnc4)nc(Cl)c23)cc1OC	Lmaj promast 53.6, WT yeast gro inh 63.0 (no result: ROMK mod)
Cc1ccc(SCC(=O)NC(=O)Nc2ccc3c(c2)OCCO3)c(C)c1	none (no result: ROMK mod)
Cc1cc(C)cc(NC(=S)N2CCC(N(C)CC3CCCO3)CC2)c1 (configuration not stated)	Lmaj promast 67
CC(C)(C)c1ccc(OCCC(=O)NC2=NCCS2)cc1	WT yeast gro inh 76
O=S(=O)(c1ccc(-c2csc(Nc3ccc(Br)cc3)n2)cc1)N1CCCC1	none
CCN(Cc1ccccc1)c1ccc(/C=N/NS(=O)(=O)c2cccc([N+](=O)[O-])c2)cc1	none
Nc1cccc(Cl)c1N1CCOCC1	none (no result: ROMK mod)
CC1CCN(C(c2cccs2)c2nnnn2Cc2ccccc2)CC1 (configuration not stated)	none
CCOc1c(Cl)cc(/C=N/NC(N)=S)cc1OC	none
OCC1(CCOc2ccccc2)CCN(CCCn2cccn2)CC1	Lmaj promast 80.7
O=S(=O)(/C=C/c1ccccc1)N1CCN(c2nc(-c3ccccc3)nc3ccccc23)CC1	Lmaj promast 65
O=c1[nH]c2ccccc2nc1C(F)(F)F	none (no result: ROMK mod, Lmaj promast, WT yeast gro inh, Diaph inh CS, Diaph act CS)
Cc1nc([N+](=O)[O-])c(Sc2nc3ccccc3[nH]2)n1Cc1ccccc1	Lmaj promast 98.6
COC(=O)Cc1c(O)ccn(Cc2ccc(F)cc2)c1=O	ROMK mod 1.04
COc1cc(NC(=S)Nc2ccc(Br)cc2Cl)c(OC)cc1Cl	none (no result: ROMK mod)
O=c1c2ccccc2nc(SCCN2CCOCC2)n1CCc1ccccc1	none
CC1(c2ccccc2)CC2CC(c3ccccc3)N1O2 (configuration not stated)	none (no result: ROMK mod)
COc1ccc(-c2ccc(-c3nc4c(c(=O)[nH]c(=O)n4Cc4ccccc4)n3C)o2)c([N+](=O)[O-])c1	Lmaj promast 72
CCC(C)NCCOCCOc1ccc(Cl)cc1Br (configuration not stated)	Lmaj promast 96
CCOC(=O)c1ccc(NC(=S)N2CCC(O)CC2)cc1	none
